Series [1] is described as follows: Biodistribution of ^68Ga-DOTA-RGD in MGC-803 tumor-bearing mice. The class given is in vivo. Conditions: BALB/c nude, mouse, tumor (MGC-803 xenograft), iv, 10 MBq, total radioactivity. In a few lines:
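Female BALB/c nude mice (4–5 weeks, SPF) bearing s.c. right-shoulder xenografts of 5 × 10^6 MGC-803 cells in PBS; cells grown in DMEM/10% FBS, 37 °C, 5% CO2. Injected 10 MBq radiotracer (740 MBq/μmol), killed at 60 and 180 min. Blocking by co-injection of excess unlabelled thiol peptide (50 mg/kg), 180 min. Ten tissues weighed and gamma-counted, expressed as %ID/g; n = 3.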

The subject of another series is inflamed tissue. As to the kind of experiment: Biodistribution of ^68Ga-DOTA-BSA in the turpentine oil inflammation model. Conditions: 5–10 MBq, mean ± SD, n = 3. The class given is in vivo, mice. In a few lines: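 Inflammation induced by s.c. injection of 30 μL turpentine oil into the right thigh of female mice (4–5 weeks old). Radiolabelled albumin tracer (5–10 MBq; 130 MBq/μmol) injected. Mice killed under anaesthesia at 30 and 60 min post-injection. Inflamed tissue and organs collected, weighed, gamma-counted, and expressed as %ID/g. n = 3, mean ± SD.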

In general, tissue uptake refers to the percentage of the injected dose found per gram of tissue.

Where a SMILES comes first, the peptide text is derived from it. [ ]: non-standard residue; d: D form. The star is where a group is joined. X1 = O=C(O)CN1CCN(CC(=O)O)CCN(CC(=O)NCCN2C(=O)CC(*)C2=O)CCN(CC(=O)O)CC1

Consider `N=C(N)NCCC[C@@H]1NC(=O)[C@H](CSC2CC(=O)N(CCNC(=O)CN3CCN(CC(=O)O)CCN(CC(=O)O)CCN(CC(=O)O)CC3)C2=O)NC(=O)[C@H](CCCCN)NC(=O)[C@@H](Cc2ccc(O)cc2)NC(=O)[C@H](CC(=O)O)NC(=O)CNC1=O` (stereo partly shown) [^68Ga-DOTA-RGD, metal not drawn] (cyclo(RGD[dY]KC(X1))), for which, in series [1], the tissue uptake at 1 h was 4.31 ± 0.93 %ID/g and the tissue uptake at 3 h came out at 8.3 ± 0.92 %ID/g.

As to “^68Ga-DOTA-BSA: ^68Ga-labeled DOTA-Mal conjugated to DTT-treated bovine serum albumin (HS-BSA)”, the “uptake in inflammatory tissues” value was 4.32 ± 1.10 % ID/g with inflamed tissue (0.5 h after injection) and 6.50 ± 0.40 % ID/g with inflamed tissue (1 h after injection).
